Measured values pooled from the literature.
Compare with care: the assays were run in different laboratories.
KDR: Vascular endothelial growth factor receptor 2 (KDR, Homo sapiens, UniProt P35968)
PIK3CA: Phosphatidylinositol 4,5-bisphosphate 3-kinase catalytic subunit alpha isoform (PIK3CA, Homo sapiens, UniProt P42336)
Histone acetyltransferase KAT6B: Histone acetyltransferase KAT6B (Homo sapiens, UniProt Q8WYB5)
DNA polymerase catalytic subunit: DNA polymerase catalytic subunit (Human cytomegalovirus, UniProt P08546)
NOX5: NADPH oxidase 5 (NOX5, Homo sapiens, UniProt Q96PH1)
PIK3CB: Phosphatidylinositol 4,5-bisphosphate 3-kinase catalytic subunit beta isoform (PIK3CB, Homo sapiens, UniProt P42338)
Trpm7: Transient receptor potential cation channel subfamily M member 7 (Trpm7, Mus musculus, UniProt Q923J1)

For CC(=NNC(N)=S)c1ccc(Nc2nnc(-c3ccc(Cl)cc3)c3ccccc23)cc1, the IC50 was 375 nM (KDR; cell-free assay, inhibitor).
For O=c1oc(-c2ccco2)nc2ccccc12, the IC50 was 840 nM (Cathepsin G (CTSG, Homo sapiens, UniProt P08311); enzyme activity, inhibitor, absorbance; pH 7.4).
Cc1nc(Nc2ccc3c(c2)CC(=O)N3)c2ccccc2n1 gave an IC50 of 56 nM (PIK3CA; enzyme activity, inhibitor, ADP detection).
For COc1cc(C)c2cc(C(=O)NS(=O)(=O)c3cccc4ccc(C)nc34)oc2c1, the IC50 was 22 nM (Histone acetyltransferase KAT6B; enzyme activity, inhibitor, TR-FRET).
CNCCN1CCN(c2cnc3c(cc(C(=O)NCc4ccc(Cl)cc4)c(=O)n3CC(=O)N3CC(C)(F)C3)n2)C1=O gave an IC50 of 571 nM (DNA polymerase catalytic subunit; enzyme activity, inhibitor).
The IC50 of COc1cc2ncnc(N(C)c3ccc4c(c3)/C(=C/c3cccc(Cl)c3)C(=O)N4C)c2cc1OC is reported as greater than 1000 nM (PIK3CA; enzyme activity, inhibitor, ADP detection).
Cc1coc2c1C(=O)C(=O)c1c-2ccc2c1CCCC2(C)CO (stereo not drawn) gave an IC50 of 5200 nM (NOX5; enzyme activity, inhibitor).
With CCOc1ccccc1S(=O)(=O)NC(=O)c1cc2c(OC)cc(OC)cc2o1 the IC50 was 309 nM (Histone acetyltransferase KAT6B; enzyme activity, inhibitor, TR-FRET).
For Cc1nc(Nc2ccc3c(c2)/C(=C/c2ccccc2Cl)C(=O)N3)c2ccccc2n1, the IC50 was 90.2 nM (PIK3CB; enzyme activity, inhibitor, ADP detection).
COc1cc(C)c2cc(C(=O)NS(=O)(=O)c3ccc(C)cc3)oc2c1 gave an IC50 of 262 nM (Histone acetyltransferase KAT6B; enzyme activity, inhibitor, TR-FRET).
The IC50 of COc1cc2ncnc(Nc3ccc4c(c3)/C(=C/c3cccc(Cl)c3)C(=O)N4C)c2cc1OC is reported as 121 nM (PIK3CA; enzyme activity, inhibitor, ADP detection).
The IC50 of CCOc1ccc2cc(C(=O)NS(=O)(=O)c3ccccc3-c3ccccc3)oc2c1 is reported as 3020 nM (Histone acetyltransferase KAT6B; enzyme activity, inhibitor, TR-FRET).
N#Cc1ccc(COC[C@H]2O[C@@H](n3c(NCc4ccc(Cl)c(Cl)c4)nc4c(N)ncnc43)[C@H](O)[C@@H]2O)cc1 gave an IC50 of 300 nM (Trpm7; calcium signal).
Cc1nc(N(Cc2ccccc2)c2ccc3c(c2)/C(=C/c2ccccc2)C(=O)N3Cc2ccccc2)c2ccccc2n1 (mixture of isomers) gave an IC50 of 9.11 nM (PIK3CA; enzyme activity, inhibitor, ADP detection).
For CC1(C)CN(C(=O)Cn2c(=O)c(C(=O)NCc3ccc(Cl)cc3)cc3nccnc32)C1, the IC50 was 2260 nM (DNA polymerase catalytic subunit; enzyme activity, inhibitor).
The IC50 of Cc1cc(Br)cc2oc(C(=O)NS(=O)(=O)c3ccccc3-c3ccccc3)cc12 is reported as 150 nM (Histone acetyltransferase KAT6B; enzyme activity, inhibitor, TR-FRET).
Cc1nc(Nc2ccc3c(c2)C(C)(C)C(=O)N3C)c2ccccc2n1 has an IC50 of 182 nM (PIK3CB; enzyme activity, inhibitor, ADP detection).
With CC(=NNC(=O)c1ccncc1)c1ccc(Nc2nnc(-c3ccc(Cl)cc3)c3ccccc23)cc1 the IC50 was 148 nM (KDR; cell-free assay, inhibitor).
The IC50 of CCCOc1ccccc1S(=O)(=O)NC(=O)c1cc2c(C)cc(OC)cc2o1 is reported as 61 nM (Histone acetyltransferase KAT6B; enzyme activity, inhibitor, TR-FRET).
The IC50 of CCCc1c(-c2ccccc2)nn(-c2ccccn2)c1O is reported as 2200 nM (NOX5; enzyme activity, inhibitor).
Cc1nc(Nc2ccc3c(c2)C(C)(C)C(=O)N3)c2ccccc2n1 gave an IC50 of 153 nM (PIK3CB; enzyme activity, inhibitor, ADP detection).
O=C(NS(=O)(=O)c1ccccc1-c1ccccc1)c1cc2ccc(OCCO)cc2o1 gave an IC50 of 5940 nM (Histone acetyltransferase KAT6B; enzyme activity, inhibitor, TR-FRET).
With Cc1nc(N(C)c2ccc3c(c2)/C(=C/c2ccccc2Cl)C(=O)N3C)c2ccccc2n1 the IC50 was 117 nM (PIK3CB; enzyme activity, inhibitor, ADP detection).
O=C(/C=C/c1ccc(O)c2oc(-c3ccc(O)c(O)c3)cc12)O[C@H](Cc1ccc(O)c(O)c1)C(=O)O has an IC50 of 29000 nM (YTH domain-containing protein 1 (Homo sapiens, UniProt Q96MU7); ligand displacement, FP).
For CN(C)C(=O)CN1CCN(c2cnc3c(cc(C(=O)NCc4ccc(Cl)cc4)c(=O)n3CC(=O)N3CC(C)(F)C3)n2)C1=O, the IC50 was 328 nM (DNA polymerase catalytic subunit; enzyme activity, inhibitor).
The IC50 of c1ccc2c(c1)CCC[C@H]2Nc1nc2ccccc2[nH]1 is reported as 1130 nM (Trpm7; calcium signal).
The IC50 of COc1ccc2[nH]c(C(=O)Nc3nc(CC(=O)O)cs3)cc2c1 is reported as 921 nM (KDR; enzyme activity, inhibitor, ELISA).
